In brackets after ≈: the same amount, converted by molar mass. A value given as a limit tells only on which side of the number the result lay.

Data set [1] can be described thus: Solubility of the compound at pH 7.4 after 18 hrs by UV spectrometry. Format: physicochemical. The conditions noted are these: buffer, pH 7.4. The gist of the method: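 10 mM DMSO stocks diluted 100-fold in system solution buffer pH 7.4 and held 18 h at room temperature. Filtered, diluted 1:1 with isopropanol and measured by UV (230–500 nm). Compared against a 600-fold diluted reference in buffer/isopropanol. Triplicates.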

A short description of data set [2]: Half life in mouse liver microsomes. Format: ADME, Microsome. Put shortly:
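Mouse liver microsomes at 0.6381 mg/mL protein in 0.1 M potassium phosphate pH 7.4 with EDTA. Reaction started with NADPH regenerating system at 37°C; six time points including 0, triplicate wells. Quenched in cold acetonitrile with warfarin internal standard, analysed by LC–MS. Half-life from a first-order least-squares fit.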
(In general: Liver microsomes are vesicles of endoplasmic reticulum, rich in cytochrome P450 enzymes.)

The nature of data set [3]: Half life in human liver microsomes. Format: ADME, Microsome.
A short description of data set [4]: Apparent permeability of the compound from apical to basal side of human Caco2 cells at 50 umol/L after 2 hrs by UPLC/MS analysis. Format: ADME, cell-based. The conditions noted are these: Caco-2. Put shortly:
(§1)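 Caco-2 monolayers grown 7 days on Transwell inserts, washed with HBSS/HEPES pH 7.4. Compound at 50 µmol/L added apically or basolaterally, then 2 h at 37°C. Receiver side sampled and quantified by UPLC/MS. Papp = (dQ/dt)/(A×C0), triplicates.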
In general terms: Passage across Caco-2 layers is used to estimate intestinal permeability.

A short description of data set [5]: Apparent permeability of the compound from basal to apical side of human Caco2 cells at 50 umol/L after 2 hrs by UPLC/MS analysis. Type of data set: ADME, cell-based. The conditions noted are these: Caco-2. Put shortly:
as §1

A short description of data set [6]: Plasma protein binding in mouse at 10 uM after 4 hrs by LC/MS analysis. Format: ADME, cell-free. The conditions noted are these: read-out: PPB (converted). The gist of the method: (§2)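 Compound at 10 µM (0.1% DMSO) in mouse or human plasma. Rapid equilibrium dialysis (MWCO 8K) against DPBS pH 7.4, 4 h at 37°C with orbital shaking. Both chambers matrix-matched, precipitated with acetonitrile containing warfarin internal standard, quantified by LC–MS. %Free = buffer/plasma × 100; %Bound = 100 − %Free.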

Data set [7] in a line: Plasma protein binding in human at 10 uM after 4 hrs by LC/MS analysis. The conditions noted are these: read-out: PPB (converted). Format: ADME, cell-free. Put shortly:
as §2

The subject of the next data set is Staphylococcus aureus. The data set is described as follows: Antibacterial activity against Staphylococcus aureus ATCC 29213 after overnight incubation by microbroth dilution technique. Format: functional. Put shortly: (§3)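 Two-fold serial broth dilutions per CLSI; inoculum about 10^5 CFU/mL; top final drug concentration 200 µg/mL; incubated aerobically overnight at 37°C. MIC read visually as the lowest concentration with no visible growth.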
On the technique in general: Dilution methods test growth across graded concentrations, often in twofold steps.

In a further data set the test system is Streptococcus pyogenes. Kind of data set: Antibacterial activity against Streptococcus pyogenes ATCC 700294 after overnight incubation by microbroth dilution technique. Format: functional. Put shortly: as §3
For the next data set, the system named is Streptococcus pneumoniae. The data set is described as follows: Antibacterial activity against Streptococcus pneumoniae DAW27 after overnight incubation by microbroth dilution technique. Format: functional. The gist of the method:
as §3

A further data set deals with Enterococcus faecalis. The data set is described as follows: Antibacterial activity against Enterococcus faecalis ATCC 3186 after overnight incubation by microbroth dilution technique. Type of data set: functional. Put shortly:
as §3

Another data set concerns Bacillus subtilis. The data set is described as follows: Antibacterial activity against Bacillus subtilis ATCC 23857 after overnight incubation by microbroth dilution technique. Type of data set: functional. The gist of the method:
(§4)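 Non-mycobacterial strains: two-fold serial dilutions in broth by CLSI microbroth dilution. Inoculum about 10^5 cfu/mL; top final drug concentration 200 µg/mL. Aerobic incubation at 37°C overnight. MIC read visually as the lowest concentration with no visible growth.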

A further data set deals with Bacillus anthracis. The data set is described as follows: Antibacterial activity against Bacillus anthracis Sterne 34F2 after overnight incubation by microbroth dilution technique. Format: functional. Put shortly:
as §4

In the next data set the test system is Escherichia coli. Kind of data set: Antibacterial activity against Escherichia coli K12 after overnight incubation by microbroth dilution technique. Type of data set: functional. The conditions noted are these: K-12. The gist of the method: as §4

In turn, `CN1CCN(c2ccc(C3CC(c4ccc([N+](=O)[O-])o4)=NO3)cn2)C(=O)C1` (configuration not stated) yielded a solubility at 18 h in data set [1] of 28.9 µg/mL (≈ 77.8 µM). Moreover, the half-life in data set [2] is 0.35 h; in data set [3], 4.24 h. In addition, the Papp A→B at 2 h, 50 µM in data set [4] amounted to 36.6 ×10⁻⁶ cm/s. Besides, the Papp B→A at 2 h, 50 µM in [5] amounted to 33.3 ×10⁻⁶ cm/s. Besides, the fraction unbound at 4 h, 10 µM in [6] is 0.402; in data set [7], 0.511. Besides, the MIC in the data set on Staphylococcus aureus is 12.5 µg/mL (≈ 33.7 µM); against Streptococcus pyogenes, 50 µg/mL (≈ 135 µM); in the data set on Streptococcus pneumoniae, 50 µg/mL (≈ 135 µM); in the data set on Enterococcus faecalis, 100 µg/mL (≈ 269 µM); against Bacillus subtilis it was 25 µg/mL (≈ 67.3 µM); in the data set with Bacillus anthracis it was 25 µg/mL (≈ 67.3 µM). The MIC with Escherichia coli is 50 µg/mL (≈ 135 µM).
With `CN1CCN(c2ccc(C3CC(c4ccc([N+](=O)[O-])o4)=NO3)cc2F)C(=O)C1` (configuration not stated), in data set [1], the concentration in solution (solubility at 18 h) was 29.2 µg/mL (≈ 75.2 µM). The half-life in [2] is 0.62 h; in data set [3], 4.81 h. Also, in [4], the Papp A→B at 2 h, 50 µM turned out to be 27 ×10⁻⁶ cm/s. For the same compound, the Papp B→A at 2 h, 50 µM in data set [5] came to 38.6 ×10⁻⁶ cm/s. Moreover, the fraction unbound at 4 h, 10 µM in data set [6] is 0.172; in data set [7] it was 0.391. The MIC with Staphylococcus aureus is 6.25 µg/mL (≈ 16.1 µM); against Streptococcus pyogenes, 50 µg/mL (≈ 129 µM); in the data set on Streptococcus pneumoniae it was 50 µg/mL (≈ 129 µM); with Enterococcus faecalis, 100 µg/mL (≈ 257 µM); against Bacillus anthracis, 25 µg/mL (≈ 64.4 µM); against Escherichia coli it was 200 µg/mL (≈ 515 µM).
In data set [1], `O=C1COCCN1c1ccc(C2CC(c3ccc([N+](=O)[O-])o3)=NO2)cc1` (configuration not stated) returned a solubility at 18 h of 25.9 µg/mL (≈ 72.4 µM). Moreover, the half-life in data set [2] was 1.4 h; in data set [3] it was 10 h. Besides, the Papp A→B at 2 h, 50 µM in [4] stood at 12.6 ×10⁻⁶ cm/s. Besides, the Papp B→A at 2 h, 50 µM in data set [5] was 56.5 ×10⁻⁶ cm/s. Also, the values for the fraction unbound at 4 h, 10 µM in data set [6] and in [7] were 0.34 and 0.357, respectively. The MIC against Staphylococcus aureus is 6.25 µg/mL (≈ 17.5 µM); with Streptococcus pyogenes, 100 µg/mL (≈ 280 µM); in the data set with Streptococcus pneumoniae, 200 µg/mL (≈ 560 µM); in the data set with Enterococcus faecalis, > 200 µg/mL; in the data set with Bacillus subtilis it was 6.25 µg/mL (≈ 17.5 µM); against Bacillus anthracis it was 25 µg/mL (≈ 70 µM). In the data set with Escherichia coli, this compound returned a minimal inhibitory concentration (MIC) of 25 µg/mL (≈ 70 µM).
In data set [1], `O=C1COCCN1c1ccc(C2CC(c3ccc([N+](=O)[O-])o3)=NO2)cn1` (configuration not stated) displayed a solubility at 18 h of 21.9 µg/mL (≈ 61.2 µM). For the same compound, the half-life in data set [2] is 1.01 h; in [3] it was 1.52 h. In [4], the Papp A→B at 2 h, 50 µM came out at 8.61 ×10⁻⁶ cm/s. In addition, in data set [5], the Papp B→A at 2 h, 50 µM was 45.7 ×10⁻⁶ cm/s. For the same compound, the fraction unbound at 4 h, 10 µM is 0.411 in data set [6] and 0.398 in data set [7]. In addition, the MIC with Staphylococcus aureus is 12.5 µg/mL (≈ 34.9 µM); in the data set on Streptococcus pneumoniae, 50 µg/mL (≈ 140 µM); in the data set on Enterococcus faecalis, > 200 µg/mL; in the data set with Bacillus subtilis, 12.5 µg/mL (≈ 34.9 µM); against Bacillus anthracis, 25 µg/mL (≈ 69.8 µM); in the data set with Escherichia coli, 25 µg/mL (≈ 69.8 µM).
Consider `O=C1COCCN1c1ccc(C2CC(c3ccc([N+](=O)[O-])o3)=NO2)cc1F` (configuration not stated), for which the solubility at 18 h in [1] is 12.6 µg/mL (≈ 33.5 µM). Besides, the results for the half-life in [2] and in data set [3] were 1.38 h and 8.31 h, respectively. In addition, the Papp A→B at 2 h, 50 µM in data set [4] was 15.4 ×10⁻⁶ cm/s. Further, the Papp B→A at 2 h, 50 µM in data set [5] turned out to be 42.4 ×10⁻⁶ cm/s. Besides, the fraction unbound at 4 h, 10 µM in data set [6] is 0.203; in data set [7], 0.292. Also, the MIC was 6.25 µg/mL (≈ 16.7 µM) against Staphylococcus aureus; 100 µg/mL (≈ 266 µM) against Streptococcus pyogenes; 200 µg/mL (≈ 533 µM) in the data set on Streptococcus pneumoniae; 200 µg/mL (≈ 533 µM) with Enterococcus faecalis; 25 µg/mL (≈ 66.6 µM) in the data set on Bacillus anthracis; > 200 µg/mL against Escherichia coli.

One may read the solubility as how much of the substance goes into solution per volume. In general, half-life refers to how long it takes for the measured level to halve. For orientation: Papp A→B means the apparent permeability from the apical to the basolateral side of a cell layer. In general, Papp B→A refers to how fast a substance crosses the layer from the basolateral side. A word on the MIC: it is the least concentration at which growth counts as inhibited. A higher MIC goes with a less susceptible organism.

The values are drawn from ChEMBL document CHEMBL2146426, “Antitubercular nitrofuran isoxazolines with improved pharmacokinetic properties” (Bioorg Med Chem, 2012).
